A selection: hits, their analogues and other compounds. The true share with any hit is near 3.7%.
Kir21 block: blocks the mouse Kir2.1 inward-rectifier potassium channel; HEK293-Kir2.1, FluxOR thallium flux fluorescence; active compounds read low; B-score at 10 µM; hit rate 0.85% among 310,000;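 active = fluorescence ratio B-score at or below minus 3 SD of library scores, with starting-brightness B-score within 2 SD, cut at about -4.2 in these data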;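 also: channel flux triggered by added potassium and thallium sulfate stimulus; B-score of peak minus minimum fluorescence over baseline after thallium stimulus; more negative B-score means stronger Kir2.1 block with less thallium influx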
KCNQ1 act: potentiates or activates the human KCNQ1 potassium channel; CHO-K1 KCNQ1, thallium flux FluxOR fluorescence; active compounds read high; B-score at 10 µM; P51787; AID 2648; hit rate 0.35% among 310,000;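 active = fluorescence ratio B-score, a plate-corrected score, at least three library SD, with initial intensity B-score within 5 SD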
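System: CHO-K1 cells stably expressing KCNQ1 / Medium: assay buffer for compound exposure, DMSO matched across wells / Reagent: thallium- and potassium-containing depolarizing buffer / Compound: one concentration, matched DMSO / Incubation: 20 min compound pretreatment at room temperature / Measured by: kinetic FluxOR fluorescence, 10 s baseline plus 110 s post-stimulus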
hERG protect: shields human hERG channel from block by proarrhythmic agents; activation (rescue from dofetilide block), less the hit threshold, % at 10 µM; Q12809; AID 1511; hit rate 0.51% among 310,000; CHO-hERG, FluxOR thallium flux, dofetilide IC70 present;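 active = activation above the mean of controls blocked by dofetilide plus 5 SD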;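 also: thallium influx through hERG after potassium depolarization seen as dye fluorescence rise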
KCNK9 inh: inhibitors of human KCNK9 two-pore domain potassium channel. Q9NPC2. HEK293 KCNK9, FluxOR thallium flux fluorescence; active compounds read low. B-score at 10 µM. hit rate 1.2% among 310,000;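 active = ratio B-score over 3 SD below the library mean, with starting fluorescence within 5 SD of its mean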;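 also: negative B-score means less thallium flux so channel inhibition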
Target sequence (Q9NPC2 whole entry, looked up, the tested form may be a part): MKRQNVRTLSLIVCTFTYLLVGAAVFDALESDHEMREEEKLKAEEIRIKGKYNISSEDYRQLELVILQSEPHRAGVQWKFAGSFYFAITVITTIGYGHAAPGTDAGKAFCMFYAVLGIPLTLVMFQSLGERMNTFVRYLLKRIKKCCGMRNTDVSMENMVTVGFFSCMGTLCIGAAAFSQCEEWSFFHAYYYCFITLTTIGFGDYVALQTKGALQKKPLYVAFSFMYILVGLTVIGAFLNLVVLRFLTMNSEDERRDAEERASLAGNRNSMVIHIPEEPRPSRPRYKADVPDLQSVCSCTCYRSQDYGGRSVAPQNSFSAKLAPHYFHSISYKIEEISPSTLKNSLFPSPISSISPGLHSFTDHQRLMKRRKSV
KCNK3 inh: human KCNK3 channel inhibition, primary screen | O14649 | CHO-KCNK3 thallium flux, FluxOR fluorescence; active compounds read low | B-score at 10 µM | hit rate 0.84% among 340,000;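 active = B-score under library mean minus 4 SD, starting fluorescence ratio at most library mean plus 5 SD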;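 also: more negative B-score means stronger inhibition of thallium flux through KCNK3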
Target sequence (O14649 whole entry, looked up): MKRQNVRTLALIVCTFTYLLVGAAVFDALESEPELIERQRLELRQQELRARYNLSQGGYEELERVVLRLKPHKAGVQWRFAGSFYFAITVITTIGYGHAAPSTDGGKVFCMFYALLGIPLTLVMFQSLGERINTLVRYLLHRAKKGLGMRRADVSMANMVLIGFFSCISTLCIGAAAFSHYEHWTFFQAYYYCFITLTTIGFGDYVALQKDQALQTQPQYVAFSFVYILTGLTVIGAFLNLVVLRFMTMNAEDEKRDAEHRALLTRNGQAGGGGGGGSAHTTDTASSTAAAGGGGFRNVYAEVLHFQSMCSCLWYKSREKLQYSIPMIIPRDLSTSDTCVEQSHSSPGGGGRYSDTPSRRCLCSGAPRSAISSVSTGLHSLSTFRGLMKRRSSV
KCNQ1 block: inhibitors of human KCNQ1 potassium channel; B-score at 10 µM; hit rate 1.3% among 310,000; CHO-K1 KCNQ1, FluxOR thallium flux fluorescence; active compounds read high;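 active = compounds whose thallium flux B-score, printed positive for inhibition, exceeds three library SD while starting fluorescence stays within three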;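 also: channel opened by potassium depolarization with thallium stimulus after 20 min compound exposure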
KCNQ1 block val: confirmation of human KCNQ1 potassium channel inhibitors | shares compounds with KCNQ1 block | KCNQ1 cell line, FluxOR thallium flux fluorescence | inhibition, % at 10 µM | hit rate 93% among 1,600;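 active = primary screen active, with duplicate mean exceeding buffer control mean plus 3 SD of buffer wells, cut at about 28% in these data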
CHO KCNQ1 ctr: counter-screen for KCNQ1 inhibitors: effect in parental CHO cells | shares compounds with KCNQ1 block | parental CHO-K1, FluxOR thallium flux fluorescence ratio; active compounds read low; zero means no signal rise above baseline | fluorescence ratio (Tl flux) at 10 µM | hit rate 21% among 1,600;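 active = mean of duplicate thallium-flux fluorescence ratios in parental host cells more than 5 SD below the buffer control mean, cut at about 0.38 in these data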;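 also: ratio is peak minus minimum fluorescence divided by baseline fluorescence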
KCNQ1 ephys val: blocks human KCNQ1 current in automated patch clamp. shares compounds with KCNQ1 block. KCNQ1-CHO cells. calls only at 10 µM. hit rate 20% among 490;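 active = KCNQ1 current drop exceeding 3 SD of negative control wells, seen in both duplicate runs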;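 also: steady state current during a 2 s step from -80 to +40 mV; negative values mean current inhibition and positive values mean potentiation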
KCNQ2 inh: rat KCNQ2 inhibition in KCNQ1 inhibitor specificity screen. AID 651746. KCNQ2 cells, FluxOR thallium flux fluorescence. inhibition, % at 10 µM. hit rate 71% among 1,600. shares compounds with KCNQ1 block;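 active = mean percent inhibition of the KCNQ2 thallium signal more than 5 SD above the buffer-only control wells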;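 also: KCNQ2 expressed in CHO cells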
KCNQ1 KCNE1 spec: KCNQ1 inhibitor that also blocks human KCNQ1/KCNE1 channel; shares compounds with KCNQ1 block; KCNQ1/KCNE1 cells, FluxOR thallium flux fluorescence; inhibition, % at 10 µM; AID 652147; hit rate 77% among 1,600;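 active = mean percent inhibition of duplicate wells above the buffer-only control mean plus 3 SD of those controls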
Each line names hits and unclear results; the compound was inactive in the other large screens (follow-up assays come after a bar, where shown).

O=C(NCCNCc1ccc(F)cc1)c1ccco1	none
CCn1nc(C)c(CNC(=O)Nc2ccc3c(c2)OCO3)c1C	none
COc1ccc(-c2nc(N3CCCCCC3)sc2C(=O)c2ccccc2)cc1	KCNQ1 block 7 | KCNQ1 block val 56 | CHO KCNQ1 ctr inactive | KCNQ2 inh 105% | KCNQ1 KCNE1 spec 86%
CCOC(=O)C(CSCC(=O)c1ccc(Br)cc1)NC(=O)OC(C)(C)C (stereo not drawn)	none (no result: KCNK3 inh)
CC(C)COC(=O)NCCOC(=O)Nc1cccc(Cl)c1	KCNQ1 block 8 | KCNQ1 block val 124 | CHO KCNQ1 ctr inactive | KCNQ1 ephys val active | KCNQ2 inh 113% | KCNQ1 KCNE1 spec 91%
CCn1nccc1C(=O)Nc1cc(Cl)cc(Cl)c1	KCNK9 inh -6.66, KCNQ1 block 6 | KCNQ1 block val 31.0 | CHO KCNQ1 ctr inactive | KCNQ2 inh inactive | KCNQ1 KCNE1 spec inactive
CCC1(C)Cc2ccccc2-c2nc(-c3ccccc3)oc(=O)c21 (stereo not drawn)	KCNQ1 block 8 | KCNQ1 block val 92 | CHO KCNQ1 ctr inactive | KCNQ1 ephys val inactive | KCNQ2 inh 102% | KCNQ1 KCNE1 spec 104%
O=C(NCc1cccnc1)C1CC(c2ccc(Cl)c(Cl)c2)=NO1 (stereo not drawn)	none
O=C(Nc1cccnc1)Nc1ccc(F)c(Cl)c1	KCNQ1 block 6 | KCNQ1 block val inactive | CHO KCNQ1 ctr inactive | KCNQ2 inh inactive | KCNQ1 KCNE1 spec inactive
CC1CN(Cc2ccccc2)C(=O)N(c2ccccc2)C1=O (stereo not drawn)	none (no result: Kir21 block, KCNQ1 act, hERG protect, KCNK9 inh, KCNQ1 block)
Cc1ccc(NC(=O)c2ccc3ccccc3n2)nc1	none
O=C(NCC1(c2ccccc2)CCCC1)C1(c2ccccc2)CCCC1	KCNQ1 block 6 | KCNQ1 block val 112 | CHO KCNQ1 ctr inactive | KCNQ1 ephys val inactive | KCNQ2 inh 108% | KCNQ1 KCNE1 spec 152%
CCC(C(=O)O)n1nnc(-c2ccc(-c3ccc(OC)cc3)cc2)n1 (stereo not drawn)	none
CC[n+]1c(/C=C/Nc2ccccc2)oc2ccc(OC)cc21	none
COc1cc(NC(=O)c2ccno2)cc(C(=O)Nc2cccc(C(F)(F)F)c2)c1	KCNQ1 block 9 | KCNQ1 block val 110.5 | CHO KCNQ1 ctr 0.351 | KCNQ2 inh 99.7% | KCNQ1 KCNE1 spec 163.0%
COc1ccc(-c2cn[nH]c2-c2ccc(OCc3ccccc3)cc2O)cc1	KCNK9 inh -6.73, KCNQ1 block 7 | KCNQ1 block val 107.0 | CHO KCNQ1 ctr inactive | KCNQ1 ephys val inactive | KCNQ2 inh 91.3% | KCNQ1 KCNE1 spec 129.5%
CC1CCN(c2oc(Cc3cccc4ccccc34)nc2C#N)CC1	KCNQ1 block 8 | KCNQ1 block val 99 | CHO KCNQ1 ctr inactive | KCNQ2 inh 101% | KCNQ1 KCNE1 spec 112%
Cc1cc(C)nc(N/C(=N\S(=O)(=O)Cc2ccccc2)Nc2cccc(Cl)c2C)n1	none
O=C(NCCc1ccccn1)c1cncc(Br)c1	none
O=C(c1cccc(N2C(=O)C3C4C=CC(C4)C3C2=O)c1)N1CCCc2ccccc21 (stereo not drawn)	KCNQ1 block 10 | KCNQ1 block val inactive | CHO KCNQ1 ctr inactive | KCNQ2 inh inactive | KCNQ1 KCNE1 spec 46%
Cc1cc(=O)n(CC(=O)NC2CC2)c2c1c(C)nn2-c1ccccc1	KCNQ1 block 7 | KCNQ1 block val 79.5 | CHO KCNQ1 ctr inactive | KCNQ2 inh inactive | KCNQ1 KCNE1 spec 93.5%
NCC12CC3CC(C1)CC(c1ccc(Br)cc1)(C3)C2	Kir21 block -9.5, KCNQ1 block 6 | KCNQ1 block val 66 | CHO KCNQ1 ctr inactive | KCNQ2 inh inactive | KCNQ1 KCNE1 spec 124%
Cn1nc(C(C)(C)C)cc1NC(=O)Nc1ccc(Cl)cc1	KCNQ1 block 7 | KCNQ1 block val 83.0 | CHO KCNQ1 ctr inactive | KCNQ2 inh inactive | KCNQ1 KCNE1 spec inactive
CCOC(=O)C1CCN(c2c(C(=O)c3ccccc3)cnc3ccc(Cl)cc23)CC1	KCNQ1 block 6 | KCNQ1 block val 154 | CHO KCNQ1 ctr inactive | KCNQ1 ephys val inactive | KCNQ2 inh 134% | KCNQ1 KCNE1 spec 92%
CCOC(=O)c1c(NC(=O)CSc2nnc(-c3c[nH]c4ccccc34)n2C)sc2c1CCCC2	KCNQ1 block 7 | KCNQ1 block val 64 | CHO KCNQ1 ctr inactive | KCNQ2 inh 65% | KCNQ1 KCNE1 spec inactive
FC(F)(F)Sc1ccc(NC(=S)NCc2ccccc2)cc1	KCNQ1 block 7 | KCNQ1 block val 77.5 | CHO KCNQ1 ctr inactive | KCNQ2 inh inactive | KCNQ1 KCNE1 spec inactive
N#CC1=C(N)NC(SCc2ccc(Cl)cc2)=C(C#N)C12CCCCC2	KCNQ1 block 16 | KCNQ1 block val 151 | CHO KCNQ1 ctr 0.38 | KCNQ2 inh 121% | KCNQ1 KCNE1 spec 185%
CCc1c(C#N)c(SCCC(=O)Nc2ccc(F)cc2)nc2c1C(=O)CC(C)(C)C2	KCNQ1 block 12 | KCNQ1 block val 130 | CHO KCNQ1 ctr 0.38 | KCNQ2 inh 98% | KCNQ1 KCNE1 spec 160%
COc1ccc(Cl)cc1NC(=O)CN(C)C(=O)CCSc1ccc(C)cc1	none (no result: Kir21 block, KCNQ1 act, hERG protect, KCNK9 inh, KCNQ1 block)
CCN1C(=O)C(CC(=O)Nc2ccc(Br)cc2)N(CCCc2ccccc2)C1=S (stereo not drawn)	KCNQ1 block 8 | KCNQ1 block val 140.0 | CHO KCNQ1 ctr 0.334 | KCNQ2 inh 114.7% | KCNQ1 KCNE1 spec 196.0%
CNc1nnc(SCC(=O)c2c(N)n(C3CC3)c(=O)[nH]c2=O)s1	none (no result: Kir21 block, KCNQ1 act, hERG protect, KCNK9 inh, KCNQ1 block)
Nc1ccc(-n2nncc2-c2ccc(Cl)cc2)cc1	none
CCNc1ccc(P(=O)(c2ccccc2)c2ccccc2)cc1	none
CCN1C(=O)[C@H]2[C@H]3CN=C(SCc4ccc(C)cc4)N3[C@@](CC)(C(=O)OC)[C@H]2C1=O	none (no result: Kir21 block, KCNQ1 act, hERG protect, KCNK9 inh, KCNQ1 block)
O=C1c2ccccc2NC(c2ccc(Br)o2)N1O (stereo not drawn)	none (no result: Kir21 block, KCNQ1 act, hERG protect, KCNK9 inh, KCNQ1 block)
CCN(CC(O)c1cccc(O)c1)C(=O)C12CC3CC(CC(C3)C1)C2 (stereo not drawn)	KCNQ1 block 6 | KCNQ1 block val 66.0 | CHO KCNQ1 ctr inactive | KCNQ2 inh 77.3% | KCNQ1 KCNE1 spec 43.0%
O=C1CCN(C(=S)NCc2ccccc2)CC1	none

Screening results from PubChem BioAssay.
